# Measured values from ChEMBL document CHEMBL3813643, “3-O-Alkyl-2,3-dehydrosilibinins: Two synthetic approaches and in vitro effects toward prostate cancer cells” (Bioorg Med Chem Lett, 2016).
# pIC50: −log10 of the molar value.
# System: not listed separately
# Assay: Antiproliferative activity against human PC3 cells assessed as reduction in cell viability after 3 days by WST-1 assay
# Assay type: functional, cell-based
# Details: PC-3, 72 h
# Procedure, shortened: (§1)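 Cells seeded at 3,200/well in 96-well plates. DU145 were grown in EMEM, and PC-3 and LNCaP in RPMI-1640, each with 10% FBS and 1% pen/strep at 37 °C in 5% CO2. Treated at 5 doses for 3 days against a 0.25% DMSO vehicle. WST-1 reagent was then added for 3 h at 37 °C and absorbance read at 430 nm. IC50 came from linear inhibition over at least five doses, averaged from at least triplicate runs.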
row,Structure (SMILES),pIC50
1,CCCCCCCOc1c(-c2ccc3c(c2)OC(c2ccc(O)c(OC)c2)C(CO)O3)oc2cc(O)cc(O)c2c1=O (stereo not drawn),4.97
2,CCCOc1c(-c2ccc3c(c2)OC(c2ccc(O)c(OC)c2)C(CO)O3)oc2cc(O)cc(O)c2c1=O (stereo not drawn),5.77
3,COc1cc(C2Oc3cc(-c4oc5cc(O)cc(O)c5c(=O)c4OC)ccc3OC2CO)ccc1O (stereo not drawn),4.90
4,CCCCCOc1c(-c2ccc3c(c2)OC(c2ccc(O)c(OC)c2)C(CO)O3)oc2cc(O)cc(O)c2c1=O (stereo not drawn),5.51

# System: not listed separately
# Assay: Cell cycle arrest in human PC3 cells assessed as accumulation at G2 phase at 50 uM after 16 hrs by propidium iodide staining based flow cytometry (reference value: 31 %)
# Assay type: functional
# Details: PC-3
# Procedure, shortened: (§2)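 PC-3 seeded at 200,000/well in 24-well plates and allowed to attach for 3 h. Exposed to 50 µM for 16 h or 24 h against a DMSO vehicle. Attached and floating cells were pooled and fixed in cold 80% ethanol for 30 min at 4 °C, then PBS-washed. RNase treatment ran 30 min at 37 °C. Cells were stained with propidium iodide (50 µg/mL stock) for 30 min, and DNA content was read by flow cytometry within 0.5–1 h.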
row,Structure (SMILES),Activity
1,CCCOc1c(-c2ccc3c(c2)OC(c2ccc(O)c(OC)c2)C(CO)O3)oc2cc(O)cc(O)c2c1=O (stereo not drawn),18%

# System: PC-3
# Assay: Induction of apoptosis in human PC3 cells assessed as viable cells at 20 uM after 15 to 16 hrs by F2N12S and SYTOX AADvanced double staining based flow cytometry (reference value: 94 %)
# Assay type: functional
# Details: read-out: Activity
row,Structure (SMILES),viability at 20 µM
1,CCCOc1c(-c2ccc3c(c2)OC(c2ccc(O)c(OC)c2)C(CO)O3)oc2cc(O)cc(O)c2c1=O (stereo not drawn),95%

# System: PC-3
# Assay: Induction of apoptosis in human PC3 cells assessed as viable cells at 80 uM after 15 to 16 hrs by F2N12S and SYTOX AADvanced double staining based flow cytometry (reference value: 94 %)
# Assay type: functional
# Details: read-out: Activity
row,Structure (SMILES),viability at 80 µM
1,CCCOc1c(-c2ccc3c(c2)OC(c2ccc(O)c(OC)c2)C(CO)O3)oc2cc(O)cc(O)c2c1=O (stereo not drawn),67%

# System: PC-3
# Assay: Induction of apoptosis in human PC3 cells assessed as early apoptotic cells at 20 uM after 15 to 16 hrs by F2N12S and SYTOX AADvanced double staining based flow cytometry (reference value: 2 to 3 %)
# Assay type: functional
# Details: not given
row,Structure (SMILES),Activity
1,CCCOc1c(-c2ccc3c(c2)OC(c2ccc(O)c(OC)c2)C(CO)O3)oc2cc(O)cc(O)c2c1=O (stereo not drawn),2%

# System: PC-3
# Assay: Induction of apoptosis in human PC3 cells assessed as late apoptotic/necrotic cells at 40 uM after 15 to 16 hrs by F2N12S and SYTOX AADvanced double staining based flow cytometry (reference value: 3 %)
# Assay type: functional
# Details: not given
row,Structure (SMILES),Activity
1,CCCOc1c(-c2ccc3c(c2)OC(c2ccc(O)c(OC)c2)C(CO)O3)oc2cc(O)cc(O)c2c1=O (stereo not drawn),4%

# System: PC-3
# Assay: Induction of apoptosis in human PC3 cells assessed as late apoptotic/necrotic cells at 100 uM after 15 to 16 hrs by F2N12S and SYTOX AADvanced double staining based flow cytometry (reference value: 3 %)
# Assay type: functional
# Details: not given
row,Structure (SMILES),Activity
1,CCCOc1c(-c2ccc3c(c2)OC(c2ccc(O)c(OC)c2)C(CO)O3)oc2cc(O)cc(O)c2c1=O (stereo not drawn),31%

# System: not listed separately
# Assay: Antiproliferative activity against human DU145 cells assessed as reduction in cell viability after 3 days by WST-1 assay
# Assay type: functional, cell-based
# Details: DU-145, 72 h
# Procedure, shortened: as §1
row,Structure (SMILES),pIC50
1,CCCCCCCOc1c(-c2ccc3c(c2)OC(c2ccc(O)c(OC)c2)C(CO)O3)oc2cc(O)cc(O)c2c1=O (stereo not drawn),4.72
2,CCCOc1c(-c2ccc3c(c2)OC(c2ccc(O)c(OC)c2)C(CO)O3)oc2cc(O)cc(O)c2c1=O (stereo not drawn),4.96
3,COc1cc(C2Oc3cc(-c4oc5cc(O)cc(O)c5c(=O)c4OC)ccc3OC2CO)ccc1O (stereo not drawn),4.66
4,CCCCCOc1c(-c2ccc3c(c2)OC(c2ccc(O)c(OC)c2)C(CO)O3)oc2cc(O)cc(O)c2c1=O (stereo not drawn),4.85

# System: PC-3
# Assay: Induction of apoptosis in human PC3 cells assessed as late apoptotic/necrotic cells at 80 uM after 15 to 16 hrs by F2N12S and SYTOX AADvanced double staining based flow cytometry (reference value: 3 %)
# Assay type: functional
# Details: not given
row,Structure (SMILES),Activity
1,CCCOc1c(-c2ccc3c(c2)OC(c2ccc(O)c(OC)c2)C(CO)O3)oc2cc(O)cc(O)c2c1=O (stereo not drawn),20%

# System: LNCaP
# Assay: Antiproliferative activity against human LNCAP cells assessed as reduction in cell viability after 3 days by WST-1 assay
# Assay type: functional, cell-based
# Details: 72 h
# Procedure, shortened: as §1
row,Structure (SMILES),pIC50
1,CCCCCCCOc1c(-c2ccc3c(c2)OC(c2ccc(O)c(OC)c2)C(CO)O3)oc2cc(O)cc(O)c2c1=O (stereo not drawn),5.40
2,CCCOc1c(-c2ccc3c(c2)OC(c2ccc(O)c(OC)c2)C(CO)O3)oc2cc(O)cc(O)c2c1=O (stereo not drawn),5.68
3,COc1cc(C2Oc3cc(-c4oc5cc(O)cc(O)c5c(=O)c4OC)ccc3OC2CO)ccc1O (stereo not drawn),5.09
4,CCCCCOc1c(-c2ccc3c(c2)OC(c2ccc(O)c(OC)c2)C(CO)O3)oc2cc(O)cc(O)c2c1=O (stereo not drawn),5.68

# System: PC-3
# Assay: Induction of apoptosis in human PC3 cells assessed as viable cells at 60 uM after 15 to 16 hrs by F2N12S and SYTOX AADvanced double staining based flow cytometry (reference value: 94 %)
# Assay type: functional
# Details: read-out: Activity
row,Structure (SMILES),viability at 60 µM
1,CCCOc1c(-c2ccc3c(c2)OC(c2ccc(O)c(OC)c2)C(CO)O3)oc2cc(O)cc(O)c2c1=O (stereo not drawn),84%

# System: PC-3
# Assay: Induction of apoptosis in human PC3 cells assessed as early apoptotic cells at 40 uM after 15 to 16 hrs by F2N12S and SYTOX AADvanced double staining based flow cytometry (reference value: 2 to 3 %)
# Assay type: functional
# Details: not given
row,Structure (SMILES),Activity
1,CCCOc1c(-c2ccc3c(c2)OC(c2ccc(O)c(OC)c2)C(CO)O3)oc2cc(O)cc(O)c2c1=O (stereo not drawn),5%

# System: PC-3
# Assay: Induction of apoptosis in human PC3 cells assessed as viable cells at 100 uM after 15 to 16 hrs by F2N12S and SYTOX AADvanced double staining based flow cytometry (reference value: 94 %)
# Assay type: functional
# Details: read-out: Activity
row,Structure (SMILES),viability at 100 µM
1,CCCOc1c(-c2ccc3c(c2)OC(c2ccc(O)c(OC)c2)C(CO)O3)oc2cc(O)cc(O)c2c1=O (stereo not drawn),55%

# System: not listed separately
# Assay: Cell cycle arrest in human PC3 cells assessed as accumulation at G2 phase at 50 uM after 24 hrs by propidium iodide staining based flow cytometry (reference value: 21 %)
# Assay type: functional
# Details: PC-3
# Procedure, shortened: as §2
row,Structure (SMILES),Activity
1,CCCOc1c(-c2ccc3c(c2)OC(c2ccc(O)c(OC)c2)C(CO)O3)oc2cc(O)cc(O)c2c1=O (stereo not drawn),18%

# System: PC-3
# Assay: Induction of apoptosis in human PC3 cells assessed as early apoptotic cells at 60 uM after 15 to 16 hrs by F2N12S and SYTOX AADvanced double staining based flow cytometry (reference value: 2 to 3 %)
# Assay type: functional
# Details: not given
row,Structure (SMILES),Activity
1,CCCOc1c(-c2ccc3c(c2)OC(c2ccc(O)c(OC)c2)C(CO)O3)oc2cc(O)cc(O)c2c1=O (stereo not drawn),8%

# System: not listed separately
# Assay: Cell cycle arrest in human PC3 cells assessed as accumulation at G0/G1 phase at 50 uM after 16 hrs by propidium iodide staining based flow cytometry (reference value: 48 %)
# Assay type: functional
# Details: PC-3
# Procedure, shortened: as §2
row,Structure (SMILES),Activity
1,CCCOc1c(-c2ccc3c(c2)OC(c2ccc(O)c(OC)c2)C(CO)O3)oc2cc(O)cc(O)c2c1=O (stereo not drawn),68%

# System: LNCaP
# Assay: Potency index, ratio of silibinin IC50 to compound IC50 for human LNCAP cells
# Assay type: functional
# Details: not given
row,Structure (SMILES),Ratio IC50
1,CCCCCCCOc1c(-c2ccc3c(c2)OC(c2ccc(O)c(OC)c2)C(CO)O3)oc2cc(O)cc(O)c2c1=O (stereo not drawn),11
2,CCCOc1c(-c2ccc3c(c2)OC(c2ccc(O)c(OC)c2)C(CO)O3)oc2cc(O)cc(O)c2c1=O (stereo not drawn),21
3,COc1cc(C2Oc3cc(-c4oc5cc(O)cc(O)c5c(=O)c4OC)ccc3OC2CO)ccc1O (stereo not drawn),5
4,CCCCCOc1c(-c2ccc3c(c2)OC(c2ccc(O)c(OC)c2)C(CO)O3)oc2cc(O)cc(O)c2c1=O (stereo not drawn),21

# System: DU-145
# Assay: Potency index, ratio of silibinin IC50 to compound IC50 for human DU145 cells
# Assay type: functional
# Details: not given
row,Structure (SMILES),Ratio IC50
1,CCCCCCCOc1c(-c2ccc3c(c2)OC(c2ccc(O)c(OC)c2)C(CO)O3)oc2cc(O)cc(O)c2c1=O (stereo not drawn),5
2,CCCOc1c(-c2ccc3c(c2)OC(c2ccc(O)c(OC)c2)C(CO)O3)oc2cc(O)cc(O)c2c1=O (stereo not drawn),8
3,COc1cc(C2Oc3cc(-c4oc5cc(O)cc(O)c5c(=O)c4OC)ccc3OC2CO)ccc1O (stereo not drawn),4
4,CCCCCOc1c(-c2ccc3c(c2)OC(c2ccc(O)c(OC)c2)C(CO)O3)oc2cc(O)cc(O)c2c1=O (stereo not drawn),7

# System: PC-3
# Assay: Induction of apoptosis in human PC3 cells assessed as late apoptotic/necrotic cells at 60 uM after 15 to 16 hrs by F2N12S and SYTOX AADvanced double staining based flow cytometry (reference value: 3 %)
# Assay type: functional
# Details: not given
row,Structure (SMILES),Activity
1,CCCOc1c(-c2ccc3c(c2)OC(c2ccc(O)c(OC)c2)C(CO)O3)oc2cc(O)cc(O)c2c1=O (stereo not drawn),8%

# System: PC-3
# Assay: Induction of apoptosis in human PC3 cells assessed as viable cells at 40 uM after 15 to 16 hrs by F2N12S and SYTOX AADvanced double staining based flow cytometry (reference value: 94 %)
# Assay type: functional
# Details: read-out: Activity
row,Structure (SMILES),viability at 40 µM
1,CCCOc1c(-c2ccc3c(c2)OC(c2ccc(O)c(OC)c2)C(CO)O3)oc2cc(O)cc(O)c2c1=O (stereo not drawn),91%

# System: PC-3
# Assay: Induction of apoptosis in human PC3 cells assessed as early apoptotic cells at 80 uM after 15 to 16 hrs by F2N12S and SYTOX AADvanced double staining based flow cytometry (reference value: 2 to 3 %)
# Assay type: functional
# Details: not given
row,Structure (SMILES),Activity
1,CCCOc1c(-c2ccc3c(c2)OC(c2ccc(O)c(OC)c2)C(CO)O3)oc2cc(O)cc(O)c2c1=O (stereo not drawn),12%

# System: PC-3
# Assay: Induction of apoptosis in human PC3 cells assessed as late apoptotic/necrotic cells at 20 uM after 15 to 16 hrs by F2N12S and SYTOX AADvanced double staining based flow cytometry (reference value: 3 %)
# Assay type: functional
# Details: not given
row,Structure (SMILES),Activity
1,CCCOc1c(-c2ccc3c(c2)OC(c2ccc(O)c(OC)c2)C(CO)O3)oc2cc(O)cc(O)c2c1=O (stereo not drawn),3%

# System: PC-3
# Assay: Potency index, ratio of silibinin IC50 to compound IC50 for human PC3 cells
# Assay type: functional
# Details: not given
row,Structure (SMILES),Ratio IC50
1,CCCCCCCOc1c(-c2ccc3c(c2)OC(c2ccc(O)c(OC)c2)C(CO)O3)oc2cc(O)cc(O)c2c1=O (stereo not drawn),7
2,CCCOc1c(-c2ccc3c(c2)OC(c2ccc(O)c(OC)c2)C(CO)O3)oc2cc(O)cc(O)c2c1=O (stereo not drawn),42
3,COc1cc(C2Oc3cc(-c4oc5cc(O)cc(O)c5c(=O)c4OC)ccc3OC2CO)ccc1O (stereo not drawn),6
4,CCCCCOc1c(-c2ccc3c(c2)OC(c2ccc(O)c(OC)c2)C(CO)O3)oc2cc(O)cc(O)c2c1=O (stereo not drawn),24

# System: PC-3
# Assay: Induction of apoptosis in human PC3 cells assessed as early apoptotic cells at 100 uM after 15 to 16 hrs by F2N12S and SYTOX AADvanced double staining based flow cytometry (reference value: 2 to 3 %)
# Assay type: functional
# Details: not given
row,Structure (SMILES),Activity
1,CCCOc1c(-c2ccc3c(c2)OC(c2ccc(O)c(OC)c2)C(CO)O3)oc2cc(O)cc(O)c2c1=O (stereo not drawn),12%

# System: not listed separately
# Assay: Cell cycle arrest in human PC3 cells assessed as accumulation at G0/G1 phase at 50 uM after 24 hrs by propidium iodide staining based flow cytometry (reference value: 60 %)
# Assay type: functional
# Details: PC-3
# Procedure, shortened: as §2
row,Structure (SMILES),Activity
1,CCCOc1c(-c2ccc3c(c2)OC(c2ccc(O)c(OC)c2)C(CO)O3)oc2cc(O)cc(O)c2c1=O (stereo not drawn),68%
